# Screening data from PubChem.
# Most compounds without a hit are left out; they make up all but 2.9% or so of the library.
# Runt-CBFb FRET: inhibitors of RUNX1 Runt–CBFb binding, primary screen, biochemical, FRET, Cerulean-Runt, Venus-CBFb, uHTS; Runt-related transcription factor 1 (Homo sapiens) + Core-binding factor subunit beta …; actives 0.46% (n = 220,000); AID 1496, 2009; Cerulean-Runt/Venus-CBFb FRET ratio 530/480, 1 h; inhibition, % at 20 µM;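 active = inhibition over about 50% at 20 µM in the single-dose screen, limit read from the data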;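 also: 0% = DMSO wells and 100% = excess unlabeled CBFb competitor control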
#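 Buffer or medium: Tris pH 7.5 buffer with BSA. Assay system: Cerulean-labeled Runt domain protein. Amount: each fluorescent fusion protein 100 nM. Read-out basis: loss of energy transfer signal. Incubation: 1 h compound exposure, room temperature. Probe or stimulus: Venus-CBFb binding partner, 100 nM. Detection: FRET, excitation 422 nm, emission at 530 and 480 nm.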
# RanGTP-Imp inh: inhibitors of RanGTP-importin-beta interaction, primary screen, biochemical, FRET, CFP-Ran, YFP-importin-beta, homogeneous; Ran GTPase (GTP-bound) - importin-beta complex; cell-free CFP-Ran/YFP-importin-beta FRET ratio; inhibition, % (concentration not given with the values); actives 1.1% (n = 300,000);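 active = more than half of the replicate wells show a fall in the fluorescence ratio signal beyond about 16%, limit read from the data, passing the limit was not always enough; inconclusive = exactly half of the replicate wells pass the set limit; inactive = fewer than half of replicates pass the limit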;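 also: 0% = DMSO wells and 100% = Ran loaded with GDP instead of GTP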
# Runt-SMMHC FRET: inhibitors of RUNX1 Runt–CBFb-SMMHC binding, primary screen, biochemical, FRET, Cerulean-Runt, Venus-CBFb-SMMHC, uHTS; Cerulean-Runt/Venus-CBFb-SMMHC FRET ratio 530/480, 1 h; inhibition, % at 20 µM; actives 0.74% (n = 220,000); Runt-related transcription factor 1 (Homo sapiens) + Core-binding factor subunit beta …;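 active = mean inhibition across duplicate retests at 20 µM reaching about 50%, limit read from the data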;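 also: 0% = DMSO wells and 100% = wells with excess untagged CBFb-SMMHC; inhibitors lower the FRET ratio by blocking Runt binding to CBFb-SMMHC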
# AI-2 QS mod: Vibrio harveyi AI-2 quorum sensing modulators, primary screen, JMH597 strain, luminescence/OD600 ratio; Vibrio harveyi JMH597 AI-2 luminescence/OD600 ratio, 9 h; active compounds read low; strain lacks LuxN and CqsS sensors; 0 = neutral-control median; activity change, % at 7.5 µM; actives 0.4% (n = 300,000); AID 2094, 2009; in the data active = activity change below about -75%, passing the limit was not always enough; inconclusive = no clear call, values can overlap the other calls;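 also: luminescence divided by OD600 gain over 9 h not by final OD600 alone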
# Wee1 stabilizer: Wee1 degradation inhibitors, primary screen, cell-based, HeLa, Wee1K328M-luciferase, luminescence; Wee1-like protein kinase (Homo sapiens), P30291; HeLa Luc-Wee1K328M stability; 100% = proteasome inhibitor MG132 effect; reporter increase, % at 5 µM; actives 1.2% (n = 220,000); AID 1321, 2008;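 active = activation above the mean of all tested compounds plus 3 SD, set per screening run, cut at about 8.8% in these data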;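 also: cells exposed to compound for 20 h before luminescence read; 0% = DMSO alone and 100% = MG132 at 30 µM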
# proKLK7 act: proKLK7 zymogen activators, primary screen, biochemical, fluorescence intensity; Kallikrein-7 (Homo sapiens), P49862; purified proKLK7, EDANS-DABCYL substrate fluorescence; 100% is mature enzyme control, 0% vehicle; activation, % at 7 µM; actives 0.9% (n = 370,000); AID 652039, 2013;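 active = activation above the mean of all tested compounds plus 3 SD, computed per campaign excluding outliers beyond control limits, cut at about 13% in these data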
# Target sequence (P49862 whole entry, looked up): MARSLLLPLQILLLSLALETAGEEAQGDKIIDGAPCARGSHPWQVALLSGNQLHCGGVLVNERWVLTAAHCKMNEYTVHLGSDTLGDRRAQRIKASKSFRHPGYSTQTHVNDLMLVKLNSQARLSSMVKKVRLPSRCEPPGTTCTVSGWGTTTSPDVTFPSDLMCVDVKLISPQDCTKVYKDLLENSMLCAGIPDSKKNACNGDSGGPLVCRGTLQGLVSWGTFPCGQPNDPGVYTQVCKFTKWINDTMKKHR
# KLK7 act conf: proKLK7 zymogen activators, confirmation, biochemical, fluorescence intensity, triplicate; shares compounds with proKLK7 act; purified proKLK7, EDANS-DABCYL substrate fluorescence; scaled: vehicle 0, mature enzyme 100; activation, % at 7 µM; actives 68% (n = 3,200);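 active = activation, as change over the incubation, above the mean of all tested compounds plus 3 SD, cut at about 13% in these data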
# EDANS-DABCYL int: EDANS-DABCYL substrate optical interference, artefact control for kallikrein-7 zymogen activator project, biochemical, fluorescence intensity, high throughput | shares compounds with proKLK7 act | no enzyme, 4 h; solvent 0%, active enzyme control 100% | activation, % at 7 µM | actives 80% (n = 3,200) | AID 686952, 2013;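 active = activation above the all-compound mean plus 3 SD, ignoring values outside control-based bounds, cut at about 4.8% in these data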;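 also: value is the 4 h activation minus the activation read at time zero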
# K7 EDANS ctr: EDANS fluorescence interference in dose response, no enzyme; actives 20% (n = 250); shares compounds with proKLK7 act; EC50, µM; EDANS-DABCYL peptide fluorescence interference; AID 720493;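 active = compounds that raise the fluorescence signal in this interference counterscreen, with EC50 at or below 10 µM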;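 also: intact quenched peptide substrate alone read at 355 nm excitation and 520 nm emission; signal is fluorescence gain from T0 to T4 after four hours at room temperature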
# * hit, by the source's call; i = inactive; u = inconclusive; x = no result given.
SMILES,Runt-CBFb FRET,RanGTP-Imp inh,Runt-SMMHC FRET,AI-2 QS mod,Wee1 stabilizer,proKLK7 act,KLK7 act conf,EDANS-DABCYL int,others
CCOC(=O)N(C)C[C@H]1OCc2cnnn2CCCC(=O)N([C@H](C)CO)C[C@@H]1C,x,x,x,x,x,0,x,x,
Nc1nc2ncccn2c1-c1ccc(C(F)(F)F)cc1,x,x,x,x,x,26*,60*,63*,
C=CCNC(=O)N1CCC(n2nccc2NC(=O)CCCc2ccccc2)CC1,x,5,x,11,x,-1,x,x,
CCN(CC(=O)NCc1ccc(F)cc1)C(=O)/C=C/c1ccc(S(=O)(=O)N(CC)CC)cc1,x,-1,x,16,x,1,x,x,
Nc1nc2nccc(-c3ccco3)n2n1,0,4,-2,34,2,17*,15*,27*,
Cc1c(Cc2ccccc2)c(=O)oc2cc(O)cc(O)c12,24,4,63*,13,3,55*,64*,76*,
CSc1nc2[nH]c3c(c2c2nncn12)CC(C)(C)OC3,-2,4,-2,11,5,0,x,x,
CSCCC(C(=O)Nc1c(C)cccc1C)N1CCC(Cc2ccccc2)CC1 (configuration not stated),x,x,x,x,x,0,x,x,
C=CCNC(=O)/C(C#N)=C/c1c(N2CCN(c3cccc(Cl)c3)CC2)nc2c(C)cccn2c1=O,x,2,x,19,x,14*,-3,33*,
COc1ccc(-c2cc(C(F)(F)F)nc(SCC(=O)N(C)Cc3cn(C)nc3C)n2)cc1OC,-1,0,6,19,-2,32*,3,1,
CN1CCN(CC(=O)NN(Cc2ccccc2)c2ccccc2)CC1,3,-3,0,14,-2,-1,x,x,
CC(C)(C)c1ccc(C(=O)NNc2cc(N3CCCCC3)nc(N3CCCCC3)n2)cc1,-10,5,-4,16,0,0,x,x,
CC(=O)OCCN1c2ccccc2Sc2cnccc21,x,x,x,x,x,1,x,x,
CSc1ccc(-c2cc(=O)c3ccccc3o2)cc1,0,3,5,-14,8,66*,68*,76*,
CC(=O)NS(=O)(=O)c1ccc(NC(=O)c2ccc(S(=O)(=O)N3CCCC3)cc2)cc1,x,x,x,x,x,0,x,x,
CC(C)CN1C(=O)[C@]2(CC(=O)N(C)C2c2ccccc2)c2cc(-n3cc(C4=CCCCC4)nn3)ccc21 (some centres not stated),x,x,x,x,x,0,x,x,
CCC(C)(C)N(C(=O)CCC(=O)Nc1cc(C)on1)C(C(=O)NC(C)(C)C)c1ccc(OC)cc1 (configuration not stated),x,-2,x,8,x,0,x,x,
CN1C(=O)c2c(sc3c2CCCC3)NC1c1ccccc1O (configuration not stated),16,-1,8,20,2,x,x,x,
Cc1ccc(NC2CCCN(C(=O)Cc3nonc3C)C2)cc1C (configuration not stated),x,4,x,25,x,0,x,x,
CCOC(=O)C1CCC(=O)N1Cc1c[nH]c2ccccc12 (configuration not stated),x,x,x,x,x,0,x,x,
CCOc1ccc2c(=O)c(Oc3ccccc3OCC)coc2c1,0,7,-4,3,0,0,x,x,
O=c1cc(C(F)(F)F)c2sc(N3CCCCC3)nc2[nH]1,7,9,13,-8,4,38*,2,10*,
O=C(O)c1cc2cc(Cl)cc(Cl)c2oc1=O,-10,-2,-60,21,0,0,x,x,
CCOc1ccc(-c2cncc3nccn23)cc1,x,x,x,x,x,17*,33*,36*,
O=S(=O)(Nc1cccc(-c2nc3cccnc3s2)c1)c1ccc2c(c1)CCCC2,-2,-3,0,30,0,0,x,x,
SMILES,Runt-CBFb FRET,RanGTP-Imp inh,Runt-SMMHC FRET,AI-2 QS mod,Wee1 stabilizer,proKLK7 act,KLK7 act conf,EDANS-DABCYL int,others
O=C(N/N=C/c1ccc2ncccc2c1)c1cccc([N+](=O)[O-])c1,x,5,x,35,x,0,x,x,
Cc1cc(C)c(C#N)c(SCC(=O)CC(=O)OC(C)C)n1,11,u,18,20,-3,45*,72*,69*,
OCc1ccc(-c2cccc3nccn23)cc1,x,x,x,x,x,16*,15*,14*,
CCN(C(=O)C(C)OC(=O)C1C(C(=O)OC)=C(C)NC(C)=C1C(=O)OC)c1ccccc1 (configuration not stated),-1,-2,6,4,-3,-1,x,x,
COc1ccc(CCn2c(=N)c(C(=O)NCCN3CCOCC3)cc3c(=O)n4ccccc4nc32)cc1OC,x,-1,x,21,x,-1,x,x,
COc1cccc(-n2cnc3scc(-c4cccs4)c3c2=O)c1,0,-1,-9,20,-1,1,x,x,
Cc1ccc(Cl)c(NC(=O)CN2CCNC(=O)C2)c1Cl,-1,1,2,18,4,0,x,x,
O=c1cc(O)c2sc3nc(-c4cccnc4)cc(C(F)(F)F)c3c2[nH]1,-2,u,-28,16,0,4,x,x,
Cc1ccc(/C=C2\Oc3c(ccc(O)c3CN3CCN(C)CC3)C2=O)cc1,3,22*,90*,13,-1,58*,31*,25*,
CCOC(=O)c1c(C)[nH]c(C)c1C(=O)COC(=O)c1ccc(Cl)c(S(=O)(=O)NCc2ccccc2)c1,0,-5,-6,28,-2,0,x,x,
Nc1c(-c2ccccc2)nc(Cl)nc1-c1ccccc1,0,-2,7,15,-2,42*,78*,78*,
